From ChEMBL document CHEMBL1772981, “Discovery of 2-arylbenzoxazoles as upregulators of utrophin production for the treatment of Duchenne muscular dystrophy” (J Med Chem, 2011)
pEC50: −log10 of the molar value. ≈ marks a conversion by molar mass, not a printed value. Each block holds one compound with its values, some of them ahead of it.

Experiments:
Mus musculus [1] = organism: Mus musculus; assay: Activation of UTRN promoter in mouse H2K cells assessed as upregulation of UTRN production after 48 hrs by luciferase reporter linked assay; format: functional, cell-based
Summary of the method: (§1)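 H2K myoblasts stably carrying a utrophin (UTRN) promoter–luciferase reporter were plated 24 h before dosing and exposed to compound for 48 h. Luciferase was read by luminescence (Steady-Glo). The primary screen was at 10 μM and the secondary at six concentrations for EC50, both in triplicate. Non-EC50 values are % of the reference upregulator's maximum, given with the concentration at maximum.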

Mus musculus [2] = organism: Mus musculus; assay: Activation of UTRN promoter in mouse H2K cells assessed as upregulation of UTRN production at 10 uM after 72 hrs by RT-PCR analysis; format: functional
Summary of the method: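 H2K cells were seeded at 25000 per well, left 24 h, then dosed for 72 h in 1% DMSO final. Total RNA was extracted and reverse transcribed. qPCR used an amplicon spanning the UTRN exon 3–4 boundary, with β-actin as the endogenous control, and was quantified by ΔΔCT. Values are % UTRN relative to DMSO control (=100), with P value.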

Mus musculus [3] = organism: Mus musculus; assay: Activation of UTRN promoter in mouse H2K cells assessed as upregulation of UTRN production at 10 uM after 48 hrs by luciferase reporter linked assay; format: functional; summary of the method: as §1
Mus musculus [4] = organism: Mus musculus; assay: Activation of UTRN promoter in mouse H2K cells assessed as upregulation of UTRN production at 3 uM after 48 hrs by luciferase reporter linked assay; format: functional; summary of the method: as §1
[5] = Half life in human liver microsomes; format: ADME, Microsome
[6] = Half life in mouse liver microsomes; format: ADME, Microsome
[7] = AUC in CD1 mouse at 50 mg/kg, ip; format: ADME, organism-based; parameters: dose 50 mg/kg, route intraperitoneal; details: plasma
Summary of the method: (§2)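 Male CD1 mice were given 50 mg/kg i.p. in 95% PBS with 0.1% Tween 20 and 5% DMSO. Plasma was sampled at 0.08, 0.25, 0.5, 1, 2, 4, 8 and 24 h in three animals, and values are the mean in ng/mL.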

[8] = Cmax in CD1 mouse at 50 mg/kg, ip; format: ADME, organism-based; parameters: dose 50 mg/kg, route intraperitoneal; details: in vivo; summary of the method: as §2
[9] = Aqueous solubility of the compound by turbidimetry; format: physicochemical; details: buffer
Summary of the method: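 Turbidimetric aqueous solubility, reported as the final test compound concentration.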

[10] = Tmax in CD1 mouse at 50 mg/kg, ip; format: ADME, organism-based; parameters: dose 50 mg/kg, route intraperitoneal; details: in vivo; summary of the method: as §2
Mus musculus [11] = organism: Mus musculus; assay: Activation of UTRN promoter in mouse H2K cells assessed as upregulation of UTRN production at 30 uM after 48 hrs by luciferase reporter linked assay; format: functional; summary of the method: as §1
Mus musculus [12] = assay: Tmax in CD1 mouse at 10 mg/kg, ip; format: ADME, organism-based; parameters: dose 10 mg/kg, route intraperitoneal; details: in vivo
Summary of the method: (§3)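 Male CD1 mice were dosed i.p. at 10 mg/kg in 95% PBS containing 0.1% Tween 20 and 5% DMSO. Plasma was sampled at 5–360 or 5–480 min. AUC is in μg.min/mL. Half-life was not calculated where the log concentration–time plot lacked a linear region of at least three points.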

Mus musculus [13] = assay: AUC in CD1 mouse at 10 mg/kg, ip; format: ADME, organism-based, Plasma; parameters: dose 10 mg/kg, route intraperitoneal; details: in vivo; summary of the method: as §3
Mus musculus [14] = assay: Cmax in CD1 mouse at 10 mg/kg, ip; format: ADME, organism-based; parameters: dose 10 mg/kg, route intraperitoneal; details: in vivo; summary of the method: as §3
Mus musculus [15] = assay: Half life in CD1 mouse at 10 mg/kg, ip; format: ADME, organism-based; parameters: dose 10 mg/kg, route intraperitoneal; details: in vivo; summary of the method: as §3

Structure (SMILES): CCS(=O)(=O)c1ccc2oc(-c3cccc(Oc4ccccc4)c3)nc2c1
pEC50 (Mus musculus [1]; Mus musculus, H2K, 48 h): < 4.52

Structure (SMILES): CCCC(=O)Nc1ccc2oc(-c3ccccc3)nc2c1
pEC50 (Mus musculus [1]; Mus musculus, H2K, 48 h): 5.52

Structure (SMILES): CCS(=O)(=O)c1ccc2oc(-c3ccco3)nc2c1
pEC50 (Mus musculus [1]; Mus musculus, H2K, 48 h): < 4.52

Structure (SMILES): CCS(=O)(=O)c1ccc2oc(/C=C/c3ccccc3)nc2c1
Activity (Mus musculus [3]): 53%

Structure (SMILES): CCS(=O)(=O)c1ccc2oc(-c3ccc4ccccc4n3)nc2c1
Activity (Mus musculus [4]): 59%

Structure (SMILES): CCS(=O)(=O)c1ccc2oc(-c3ccc4sccc4c3)nc2c1
half-life [5]: 59 min
Activity (Mus musculus [3]): 86%

Structure (SMILES): O=C(CCc1ccccc1)Nc1ccc2oc(-c3ccc(Cl)cc3)nc2c1
pEC50 (Mus musculus [1]; Mus musculus, H2K, 48 h): < 4.52

Structure (SMILES): COc1ccc(-c2nc3cc(NC(=O)C(C)C)ccc3o2)cc1
Activity (Mus musculus [3]): 132%

Structure (SMILES): CCS(=O)(=O)c1ccc2oc(-c3ccc4ccccc4c3)nc2c1 [EZUTROMID]
half-life [6]: 81.5 min
half-life [5]: 105 min
AUC [7]: 420 µg·min/mL
Activity (Mus musculus [2]): 143%
Cmax [8]: 1490 ng/mL
solubility kinetic [9]: 3 µM (≈ 1.01 µg/mL)
pEC50 (Mus musculus [1]; Mus musculus, H2K, 48 h): 5.74
pEC50 (Mus musculus [1]; h2k): 6.04
Tmax [10]: 15 min

Structure (SMILES): CCN(CC)S(=O)(=O)c1ccc2oc(-c3ccc(Cl)cc3)nc2c1
Activity (Mus musculus [3]): 28%

Structure (SMILES): CCS(=O)(=O)c1ccc2oc(C3CCCCC3)nc2c1
Activity (Mus musculus [3]): 25%

Structure (SMILES): CC(C)S(=O)(=O)c1ccc2oc(-c3ccc(Cl)c(Cl)c3)nc2c1
Activity (Mus musculus [3]): 45%

Structure (SMILES): CCS(=O)(=O)c1ccc2oc(-c3ccc4c(c3)OCO4)nc2c1
pEC50 (Mus musculus [1]; Mus musculus, H2K, 48 h): 5.38

Structure (SMILES): CCS(=O)(=O)c1ccc2oc(-c3ccc(Cl)c(Cl)c3)nc2c1
half-life [6]: 101 min
half-life [5]: 105 min
Activity (Mus musculus [2]): 138.3%
solubility kinetic [9]: 3 µM (≈ 1.07 µg/mL)
pEC50 (Mus musculus [1]; Mus musculus, H2K, 48 h): 5.52

Structure (SMILES): CCCc1nc2cc(S(=O)(=O)CC)ccc2o1
Activity (Mus musculus [3]): 14%

Structure (SMILES): CCS(=O)(=O)c1ccc2oc(-c3ccccc3Cl)nc2c1
Activity (Mus musculus [11]): 62%

Structure (SMILES): Cc1cc2nc(-c3ccc(N)cc3O)oc2cc1C
half-life [6]: 22 min
Activity (Mus musculus [2]): 144.8%
Tmax (Mus musculus [12]): 5 min
AUC (Mus musculus [13]): 0.6 µg·min/mL
Cmax (Mus musculus [14]): 10.9 ng/mL
solubility kinetic [9]: 1 µM (≈ 0.254 µg/mL)
pEC50 (Mus musculus [1]; Mus musculus, H2K, 48 h): 6.15
t1/2 (Mus musculus [15]): 40.9 min

Structure (SMILES): O=C(Nc1ccc2oc(-c3ccccc3)nc2c1)c1ccccc1
pEC50 (Mus musculus [1]; Mus musculus, H2K, 48 h): < 4.52

Structure (SMILES): CCS(=O)(=O)c1ccc2oc(-c3ccc(Oc4ccccc4)cc3)nc2c1
pEC50 (Mus musculus [1]; Mus musculus, H2K, 48 h): < 4.52

Structure (SMILES): CCCCC(=O)Nc1ccc2oc(-c3ccccc3)nc2c1
Activity (Mus musculus [3]): 69%

Structure (SMILES): C[C@H](N)C(=O)Nc1ccc2oc(-c3ccc(Cl)cc3)nc2c1
Activity (Mus musculus [4]): 35%

Structure (SMILES): O=C(Cc1ccccc1)Nc1ccc2oc(-c3ccc(Cl)cc3)nc2c1
pEC50 (Mus musculus [1]; Mus musculus, H2K, 48 h): 5.30

Structure (SMILES): CCS(=O)(=O)c1ccc2oc(-c3cc4ccccc4cn3)nc2c1
Activity (Mus musculus [3]): 63%

Structure (SMILES): CC(C)C(=O)Nc1ccc2oc(-c3ccc(Cl)cc3Cl)nc2c1
Activity (Mus musculus [3]): 53%

Structure (SMILES): CCS(=O)(=O)c1ccc2oc(-c3cccs3)nc2c1
Activity (Mus musculus [11]): 29%

Structure (SMILES): CCN(CC)c1ccc(-c2nc3cc(NC(=O)C(C)C)ccc3o2)cc1
Activity (Mus musculus [3]): 12%

Structure (SMILES): CCS(=O)(=O)c1ccc2oc(Cc3ccc4ccccc4c3)nc2c1
pEC50 (Mus musculus [1]; Mus musculus, H2K, 48 h): < 4.52

Structure (SMILES): CCS(=O)(=O)c1ccc2oc(-c3cccc(Cl)c3Cl)nc2c1
Activity (Mus musculus [3]): 40%

Further lines, with some results ahead:

pEC50 (Mus musculus [1]; Mus musculus, H2K, 48 h): 6.00
Structure (SMILES): CC(C)c1ccc2oc(-c3ccc(N)cc3O)nc2c1

pEC50 (Mus musculus [1]; Mus musculus, H2K, 48 h): < 4.52
Structure (SMILES): CC(C)C(=O)N(C)c1ccc2oc(-c3ccc(Cl)cc3)nc2c1

pEC50 (Mus musculus [1]; Mus musculus, H2K, 48 h): 5.96
Structure (SMILES): CC(C)C(=O)Nc1ccc2oc(-c3ccccc3Cl)nc2c1

pEC50 (Mus musculus [1]; Mus musculus, H2K, 48 h): 5.40
Structure (SMILES): CC(C)C(=O)Nc1ccc2nc(-c3ccc(Cl)c(Cl)c3)oc2c1
Activity (Mus musculus [2]): 111.5%

pEC50 (Mus musculus [1]; Mus musculus, H2K, 48 h): 5.52
Structure (SMILES): CC(=O)Nc1ccc2oc(-c3ccccc3)nc2c1

pEC50 (Mus musculus [1]; Mus musculus, H2K, 48 h): < 4.52
Structure (SMILES): CC(C)C(=O)Nc1ccc2nc(-c3cccc(Cl)c3Cl)oc2c1

pEC50 (Mus musculus [1]; Mus musculus, H2K, 48 h): 5.35
Structure (SMILES): CC(C)C(=O)Nc1ccc2oc(-c3cccc(Cl)c3)nc2c1

pEC50 (Mus musculus [1]; Mus musculus, H2K, 48 h): 5.00
Structure (SMILES): CC(C)C(=O)Nc1ccc2oc(-c3cccc(Cl)c3Cl)nc2c1

pEC50 (Mus musculus [1]; Mus musculus, H2K, 48 h): 6.10
Structure (SMILES): CC(C)C(=O)Nc1ccc2oc(-c3ccccc3)nc2c1

pEC50 (Mus musculus [1]; Mus musculus, H2K, 48 h): < 5.00
Structure (SMILES): CCS(=O)(=O)c1ccc2oc(-c3cccc(Cl)c3F)nc2c1

pEC50 (Mus musculus [1]; Mus musculus, H2K, 48 h): 5.00
Structure (SMILES): CC(C)C(=O)Nc1ccc2[nH]c(-c3ccc(Cl)cc3)nc2c1

half-life [6]: 16.1 min
pEC50 (Mus musculus [1]; Mus musculus, H2K, 48 h): 6.05
Structure (SMILES): CC(C)C(=O)Nc1ccc2oc(-c3ccc(F)cc3)nc2c1

pEC50 (Mus musculus [1]; Mus musculus, H2K, 48 h): < 4.52
Structure (SMILES): CC(C)C(=O)Nc1ccc2oc(-c3cc(Cl)ccc3Cl)nc2c1

pEC50 (Mus musculus [1]; Mus musculus, H2K, 48 h): 5.92
Structure (SMILES): CC(C)C(=O)Nc1ccc2sc(-c3ccc(Cl)cc3)nc2c1
